These results are taken from PMC4454367 (Environmental science & technology, 2015).

Where “and” joins values, the source holds several entries; their conditions need not be identical. Identical values can stand only once.

The test system of one data set is chicken AHR. As to conditions: TCDD binding; cited from earlier work.
A further data set concerns zebrafish. To be noted: cited from earlier work.
Data set [1] has as its target T1, X. laevis AHR1β (Xenopus laevis, UniProt Q4QY30).
T1 sequence (Q4QY30 1-834): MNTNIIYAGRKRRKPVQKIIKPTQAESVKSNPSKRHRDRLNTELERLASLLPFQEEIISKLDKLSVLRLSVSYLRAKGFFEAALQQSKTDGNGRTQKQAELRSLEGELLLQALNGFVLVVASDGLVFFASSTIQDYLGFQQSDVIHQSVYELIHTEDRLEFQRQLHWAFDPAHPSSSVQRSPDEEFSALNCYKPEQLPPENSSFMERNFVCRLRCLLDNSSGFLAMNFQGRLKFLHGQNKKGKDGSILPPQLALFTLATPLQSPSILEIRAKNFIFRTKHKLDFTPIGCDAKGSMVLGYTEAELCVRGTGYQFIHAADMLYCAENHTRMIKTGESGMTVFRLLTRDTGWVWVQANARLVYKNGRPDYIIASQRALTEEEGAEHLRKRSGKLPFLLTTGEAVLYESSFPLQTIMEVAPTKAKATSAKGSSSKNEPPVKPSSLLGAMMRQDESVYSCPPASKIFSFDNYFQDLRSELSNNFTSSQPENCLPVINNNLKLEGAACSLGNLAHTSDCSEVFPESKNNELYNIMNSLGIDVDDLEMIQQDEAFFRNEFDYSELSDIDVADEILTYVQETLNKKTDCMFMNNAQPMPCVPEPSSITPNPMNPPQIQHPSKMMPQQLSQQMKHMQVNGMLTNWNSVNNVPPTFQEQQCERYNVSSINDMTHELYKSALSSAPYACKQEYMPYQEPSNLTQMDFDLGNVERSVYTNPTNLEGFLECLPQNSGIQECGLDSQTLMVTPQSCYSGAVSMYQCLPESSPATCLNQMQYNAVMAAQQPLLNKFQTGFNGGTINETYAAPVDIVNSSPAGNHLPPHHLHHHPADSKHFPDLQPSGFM
Nature of the data set: Velocity sedimentation analysis of [3H]TCDD binding, X. laevis AHR1β. As to conditions: 2 nM [3H]TCDD, 18 h at 4°, sucrose gradients, in vitro synthesized AHR. Put shortly: (§1)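 AHR made in vitro from pCMVTNT in a rabbit reticulocyte coupled transcription/translation system, diluted 1:1 in MEDMDG buffer (pH 7.5, molybdate, glycerol, DTT), incubated 18 h at 4° with 2 nM [1,6-3H]TCDD. Run on 10–30% sucrose gradients at 65,000 rpm for 90 min with [14C]catalase marker. Fractions scintillation-counted; specific binding is peak fractions minus empty-vector lysate. Three replicates, mean ± standard error.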

A further data set concerns the target AHR2 from zebrafish. As to conditions: TCDD binding; cited from earlier work.
The next data set has as its target X. laevis AHR1α. As to conditions: read-out: apparent Kd; TCDD binding; cited from earlier work.
The target of data set [2] is T2, A. mexicanum AHR (Ambystoma mexicanum, UniProt A0A0F6TLE0).
T2 sequence (A0A0F6TLE0 1-853): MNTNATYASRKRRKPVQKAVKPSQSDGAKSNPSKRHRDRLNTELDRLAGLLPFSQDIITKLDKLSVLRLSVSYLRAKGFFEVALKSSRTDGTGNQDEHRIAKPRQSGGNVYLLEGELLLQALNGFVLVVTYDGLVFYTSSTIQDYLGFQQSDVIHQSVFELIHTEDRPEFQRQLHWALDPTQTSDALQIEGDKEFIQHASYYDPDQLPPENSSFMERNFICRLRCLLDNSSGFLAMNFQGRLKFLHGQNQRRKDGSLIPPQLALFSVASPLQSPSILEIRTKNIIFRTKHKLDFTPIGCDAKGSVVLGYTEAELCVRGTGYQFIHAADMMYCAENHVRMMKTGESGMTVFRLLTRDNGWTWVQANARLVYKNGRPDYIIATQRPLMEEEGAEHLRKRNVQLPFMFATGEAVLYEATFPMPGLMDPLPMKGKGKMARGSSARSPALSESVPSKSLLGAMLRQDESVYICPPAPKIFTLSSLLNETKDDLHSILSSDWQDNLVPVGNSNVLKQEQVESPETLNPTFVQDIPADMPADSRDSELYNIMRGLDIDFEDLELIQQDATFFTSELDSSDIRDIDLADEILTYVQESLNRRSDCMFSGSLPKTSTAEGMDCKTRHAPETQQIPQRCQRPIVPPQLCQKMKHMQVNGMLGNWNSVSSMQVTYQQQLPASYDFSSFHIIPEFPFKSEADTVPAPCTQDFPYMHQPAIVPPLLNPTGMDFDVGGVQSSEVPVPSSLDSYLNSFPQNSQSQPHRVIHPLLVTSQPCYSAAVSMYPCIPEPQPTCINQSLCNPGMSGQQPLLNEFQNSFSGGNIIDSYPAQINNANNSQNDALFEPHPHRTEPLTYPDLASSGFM
Nature of the data set: Velocity sedimentation analysis of [3H]TCDD binding, A. mexicanum AHR. As to conditions: 2 nM [3H]TCDD, 18 h at 4°, sucrose gradients, in vitro synthesized AHR. Put shortly: as §1

For the next data set, the system named is tern AHR. To be noted: tern AHR (V325, A381) vs chicken AHR (I325, S381); cited from earlier work.
For data set [3], the target named is T1, X. laevis AHR1β. As to conditions: cited from earlier work.
Data set [4] has as its target T2, A. mexicanum AHR. Put plainly: Transactivation. Type of data set: cell-based.
The test system of another data set is mouse AHR. As to conditions: TCDD binding; cited from earlier work.
Data set [5] has as its system larvae of the tiger salamander. As to conditions: cited from earlier work.
For data set [6], the target named is T1, X. laevis AHR1β. Nature of the data set: Transactivation. In kind it is cell-based.

For `Clc1cc2c(cc1Cl)Oc1cc(Cl)c(Cl)cc1O2` [TCDD, 2,3,7,8-tetrachlorodibenzo-p-dioxin], the Kd in the data set with chicken AHR is 0.8 nM; at AHR2 from zebrafish it was 1.1 nM; at X. laevis AHR1α it was 47.2 nM; with mouse AHR, 2.4 nM. In the data set on zebrafish, the LC100 result was “no more than 1.55 nM”. The “Specific [3H]TCDD binding peak relative to mouse AHR or chimeric AHR” value was “approximately one-tenth” on X. laevis AHR1β [1] and “one-tenth” at A. mexicanum AHR [2]. In the data set with tern AHR, the “TCDD affinity of tern AHR, fold lower than the chicken AHR” value is 7 fold. Besides, on X. laevis AHR1β [3], the “Kd (saturability of TCDD binding)” value was “unsaturable”. Further, the “EC50 of A. mexicanum AHR relative to that of the mouse:frog chimera” value on A. mexicanum AHR [4] (TCDD 24 h, fold greater than chimeric AHR) is listed as around 300 fold. Also, the “nominal TCDD concentrations defined as sub-lethal” value in data set [5] was “up to 3.0 μg/L and ≤ 9.3 nM”.

Regarding `O=Cc1c2[nH]c3ccccc3c2cc2[nH]c3ccccc3c12` [FICZ, 6-formylindolo[3,2-b]carbazole], the figures for the half-maximal effective concentration (EC50) on A. mexicanum AHR [4] and on X. laevis AHR1β [6] were 0.45 nM and 0.14 nM, respectively. The “EC50 of axolotl AHR relative to that of the chimeric AHR” value on A. mexicanum AHR [4] (FICZ 3 h exposure, fold greater than chimeric AHR) is reported as “about 45 fold”.
